In ChEMBL document CHEMBL2086252, “Syntheses and evaluation of anticonvulsant activity of novel branched alkyl carbamates” (J Med Chem, 2012):
The source made the active and inactive calls. The rule behind the calls is not given here.

Assays:
[1] = Neurotoxicity in po dosed Sprague-Dawley albino rat assessed as minimal motor impairment by rotarod test; format: toxicity, organism-based; details: in vivo
How it was run: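 Rats dosed orally; 4 rats per time point after dosing. Neurotoxicity was scored as motor impairment or sedation and reported as number of animals affected over number tested.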

[2] = system: Mus musculus; test: Anticonvulsant activity in albino CF1 mouse assessed as protection against subcutaneous metrazol-induced seizures at 30 mg/kg, ip after 0.5 hrs; format: functional, organism-based; parameters: dose 30 mg/kg
How it was run: (§1)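 Mice dosed ip at 30, 100 or 300 mg/kg, then tested 0.5 h and 4 h after administration in the MES or scMet test. Protection was recorded as animals protected over animals tested. Neurotoxicity was recorded as motor impairment or sedation, as animals affected over animals tested.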

[3] = system: Mus musculus; test: Anticonvulsant activity in albino CF1 mouse assessed as protection against subcutaneous metrazol-induced seizures at 300 mg/kg, ip after 0.5 hrs; format: functional, organism-based; parameters: dose 300 mg/kg; how it was run: as §1
[4] = system: Mus musculus; test: Anticonvulsant activity in albino CF1 mouse assessed as protection against subcutaneous metrazol-induced seizures at 30 mg/kg, ip after 4 hrs; format: functional, organism-based; parameters: dose 30 mg/kg; how it was run: as §1
[5] = system: Mus musculus; test: Anticonvulsant activity in albino CF1 mouse assessed as protection against subcutaneous metrazol-induced seizures at 100 mg/kg, ip after 4 hrs; format: functional, organism-based; parameters: dose 100 mg/kg; how it was run: as §1
[6] = system: Mus musculus; test: Anticonvulsant activity in albino CF1 mouse assessed as protection against subcutaneous metrazol-induced seizures at 300 mg/kg, ip after 4 hrs; format: functional, organism-based; parameters: dose 300 mg/kg; how it was run: as §1
[7] = system: Mus musculus; test: Anticonvulsant activity in albino CF1 mouse assessed as protection against maximal electroshock-induced seizures at 30 mg/kg, ip after 0.5 hrs; format: functional, organism-based; parameters: dose 30 mg/kg; how it was run: as §1
[8] = system: Mus musculus; test: Anticonvulsant activity in albino CF1 mouse assessed as protection against maximal electroshock-induced seizures at 100 mg/kg, ip after 0.5 hrs; format: functional, organism-based; parameters: dose 100 mg/kg; how it was run: as §1
[9] = system: Mus musculus; test: Anticonvulsant activity in albino CF1 mouse assessed as protection against maximal electroshock-induced seizures at 300 mg/kg, ip after 0.5 hrs; format: functional, organism-based; parameters: dose 300 mg/kg; how it was run: as §1
[10] = system: Mus musculus; test: Anticonvulsant activity in albino CF1 mouse assessed as protection against maximal electroshock-induced seizures at 30 mg/kg, ip after 4 hrs; format: functional, organism-based; parameters: dose 30 mg/kg; how it was run: as §1
[11] = system: Mus musculus; test: Anticonvulsant activity in albino CF1 mouse assessed as protection against maximal electroshock-induced seizures at 100 mg/kg, ip after 4 hrs; format: functional, organism-based; parameters: dose 100 mg/kg; how it was run: as §1
[12] = system: Mus musculus; test: Anticonvulsant activity in albino CF1 mouse assessed as protection against maximal electroshock-induced seizures at 300 mg/kg, ip after 4 hrs; format: functional, organism-based; parameters: dose 300 mg/kg; how it was run: as §1
[13] = system: Mus musculus; test: Neurotoxicity in albino CF1 mouse assessed as minimal motor impairment at 30 mg/kg, ip after 0.5 hrs by rotarod test; format: toxicity, organism-based; parameters: dose 30 mg/kg, route intraperitoneal; details: in vivo; how it was run: as §1
[14] = system: Mus musculus; test: Neurotoxicity in albino CF1 mouse assessed as minimal motor impairment at 300 mg/kg, ip after 0.5 hrs by rotarod test; format: toxicity, organism-based; parameters: dose 300 mg/kg, route intraperitoneal; details: in vivo; how it was run: as §1
[15] = system: Mus musculus; test: Neurotoxicity in albino CF1 mouse assessed as minimal motor impairment at 30 mg/kg, ip after 4 hrs by rotarod test; format: toxicity, organism-based; parameters: dose 30 mg/kg, route intraperitoneal; details: in vivo; how it was run: as §1
[16] = system: Mus musculus; test: Neurotoxicity in albino CF1 mouse assessed as minimal motor impairment at 100 mg/kg, ip after 4 hrs by rotarod test; format: toxicity, organism-based; parameters: dose 100 mg/kg, route intraperitoneal; details: in vivo; how it was run: as §1
[17] = system: Mus musculus; test: Neurotoxicity in albino CF1 mouse assessed as minimal motor impairment at 300 mg/kg, ip after 4 hrs by rotarod test; format: toxicity, organism-based; parameters: dose 300 mg/kg, route intraperitoneal; details: in vivo; how it was run: as §1
[18] = system: Rattus norvegicus; test: Anticonvulsant activity in Sprague-Dawley albino rat assessed as protection against maximal electroshock-induced seizures at 30 mg/kg, po after 15 mins; format: functional, organism-based; parameters: dose 30 mg/kg
How it was run: (§2)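 Rats dosed orally. Anti-MES protection was scored as animals protected over animals tested at each time after dosing. Neurotoxicity was scored as motor impairment or sedation, as animals affected over animals tested.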

[19] = system: Rattus norvegicus; test: Anticonvulsant activity in Sprague-Dawley albino rat assessed as protection against maximal electroshock-induced seizures at 30 mg/kg, po after 30 mins; format: functional, organism-based; parameters: dose 30 mg/kg; how it was run: as §2
[20] = system: Rattus norvegicus; test: Anticonvulsant activity in Sprague-Dawley albino rat assessed as protection against maximal electroshock-induced seizures at 30 mg/kg, po after 1 hr; format: functional, organism-based; parameters: dose 30 mg/kg; how it was run: as §2
[21] = system: Rattus norvegicus; test: Anticonvulsant activity in Sprague-Dawley albino rat assessed as protection against maximal electroshock-induced seizures at 30 mg/kg, po after 4 hrs; format: functional, organism-based; parameters: dose 30 mg/kg; how it was run: as §2
[22] = system: Rattus norvegicus; test: Neurotoxicity in Sprague-Dawley albino rat assessed as minimal motor impairment at 30 mg/kg, po by rotarod test; format: toxicity, organism-based; parameters: dose 30 mg/kg, route oral; details: in vivo; how it was run: as §2
[23] = system: Rattus norvegicus; test: Anticonvulsant activity in po dosed Sprague-Dawley albino rat assessed as protection against maximal electroshock-induced seizures; format: functional
How it was run: (§3)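 Quantitative testing: rats dosed orally or ip in MES and scMet tests, and mice dosed ip, including the 6 Hz (32 mA) psychomotor seizure test. ED50 and TD50 were reported in mg/kg with ranges in parentheses. Protective index was calculated as TD50/ED50.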

[24] = system: Mus musculus; test: Anticonvulsant activity in ip dosed albino CF1 mouse assessed as protection against maximal electroshock-induced seizures; format: functional; how it was run: as §3
[25] = system: Rattus norvegicus; test: Protective index, ratio of TD50 for po dosed Sprague-Dawley albino rat by rotarod test to ED50 for po dosed Sprague-Dawley albino rat by maximal electroshock seizures test; format: functional
How it was run: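 Protective index calculated as TD50/ED50, with TD50 and ED50 taken from the same species and dosing route.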

[26] = Neurotoxicity in ip dosed albino CF1 mouse assessed as minimal motor impairment by rotarod test; format: toxicity, organism-based; details: in vivo; how it was run: as §3
[27] = system: Rattus norvegicus; test: Anticonvulsant activity in ip dosed Sprague-Dawley albino rat assessed as protection against pilocarpine-induced status epilepticus after 0.5 hrs; format: functional
How it was run: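 Pilocarpine status epilepticus model in rats. Number and severity of convulsive seizures were observed behaviourally.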

[28] = system: Rattus norvegicus; test: Neurotoxicity in pilocarpine-induced status epilepticus Sprague-Dawley albino rat model assessed as minimal motor impairment at 200 mg/kg, ip after 0.5 hrs by rotarod test; format: toxicity, organism-based; parameters: dose 200 mg/kg, route intraperitoneal; details: in vivo
How it was run: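 Rat pilocarpine status epilepticus model: test carbamate given at 0 or 30 min after the first observed Racine stage 3 motor seizure, which marks SE onset. Neurotoxicity was scored within the same model.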

[29] = system: Mus musculus; test: Anticonvulsant activity in albino CF1 mouse assessed as protection against maximal electroshock-induced seizures at 3 mg/kg, ip after 0.5 hrs; format: functional, organism-based; parameters: dose 3 mg/kg
[30] = system: Mus musculus; test: Anticonvulsant activity in albino CF1 mouse assessed as protection against maximal electroshock-induced seizures at 10 mg/kg, ip after 0.5 hrs; format: functional, organism-based; parameters: dose 10 mg/kg
[31] = system: Mus musculus; test: Neurotoxicity in albino CF1 mouse assessed as minimal motor impairment at 3 mg/kg, ip after 0.5 hrs by rotarod test; format: toxicity, organism-based; parameters: dose 3 mg/kg, route intraperitoneal; details: in vivo
[32] = system: Mus musculus; test: Neurotoxicity in albino CF1 mouse assessed as minimal motor impairment at 10 mg/kg, ip after 0.5 hrs by rotarod test; format: toxicity, organism-based; parameters: dose 10 mg/kg, route intraperitoneal; details: in vivo

In the case of `NC(=O)OCCc1ccccc1` [PHENYLETHYL CARBAMATE], the TD50 [1] is reported as under 400 mg/kg, the Activity [2] is reported as “inactive” and the Activity [3] is reported as “Active”. For the same molecule, the Activity [4] was “inactive”, the Activity [5] was “inactive” and the Activity [6] was “inactive”. The Activity [7] was “Active”, the Activity [8] was “Active” and the Activity [9] was “Active”. For the same molecule, the Activity [10] was “inactive”, the Activity [11] was “inactive” and the Activity [12] was “Active”. For the same molecule, the Activity [13] was “Non-toxic”, the Activity [14] was “Toxic” and the Activity [15] was “Non-toxic”. For the same molecule, the Activity [16] was “Non-toxic”, the Activity [17] was “Non-toxic” and the Activity [18] was “Active”. For the same molecule, the Activity [19] was “Active”, the Activity [20] was “Active” and the Activity [21] was “inactive”. The Activity [22] was “Non-toxic”, the ED50 [23] was 16 mg/kg and the ED50 [24] was 18 mg/kg. The “Ratio TD50/ED50” value [25] was under 25, the TD50 [26] was 114 mg/kg and the ED50 [27] was 105 mg/kg. For the same molecule, the ED97 [27] was 221 mg/kg, the Activity [28] was “Toxic” and the Activity [29] was “inactive”. For the same molecule, the Activity [30] was “inactive”, the Activity [31] was “Non-toxic” and the Activity [32] was “Non-toxic”.
